Sampled rows, rich in hits. Any-hit rate of the full collection: about 4.1%.
KCNK3 block = human KCNK3 channel inhibition, primary screen; O14649; AID 602410; CHO-KCNK3 thallium flux, FluxOR fluorescence; stronger effect = lower value; B-score at 10 µM; 340,000 compounds, 0.84% hits;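 active = B-score under library mean minus 4 SD, starting fluorescence ratio at most library mean plus 5 SD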;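 also: more negative B-score means stronger inhibition of thallium flux through KCNK3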
hERG protect = compounds protecting human hERG from proarrhythmic drug block; CHO-hERG, FluxOR thallium flux, dofetilide IC70 present; activation (rescue from dofetilide block), less the hit threshold, % at 10 µM; 310,000 compounds, 0.51% hits;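 active = activation above the mean of controls blocked by dofetilide plus 5 SD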;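 also: thallium influx through hERG after potassium depolarization seen as dye fluorescence rise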
KCNQ1 pot = human KCNQ1 channel potentiation or activation | P51787 | CHO-K1 KCNQ1, thallium flux FluxOR fluorescence; stronger effect = higher value | B-score at 10 µM | 310,000 compounds, 0.35% hits | AID 2648;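 active = fluorescence ratio B-score, a plate-corrected score, at least three library SD, with initial intensity B-score within 5 SD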
Target sequence (P51787 whole entry, looked up): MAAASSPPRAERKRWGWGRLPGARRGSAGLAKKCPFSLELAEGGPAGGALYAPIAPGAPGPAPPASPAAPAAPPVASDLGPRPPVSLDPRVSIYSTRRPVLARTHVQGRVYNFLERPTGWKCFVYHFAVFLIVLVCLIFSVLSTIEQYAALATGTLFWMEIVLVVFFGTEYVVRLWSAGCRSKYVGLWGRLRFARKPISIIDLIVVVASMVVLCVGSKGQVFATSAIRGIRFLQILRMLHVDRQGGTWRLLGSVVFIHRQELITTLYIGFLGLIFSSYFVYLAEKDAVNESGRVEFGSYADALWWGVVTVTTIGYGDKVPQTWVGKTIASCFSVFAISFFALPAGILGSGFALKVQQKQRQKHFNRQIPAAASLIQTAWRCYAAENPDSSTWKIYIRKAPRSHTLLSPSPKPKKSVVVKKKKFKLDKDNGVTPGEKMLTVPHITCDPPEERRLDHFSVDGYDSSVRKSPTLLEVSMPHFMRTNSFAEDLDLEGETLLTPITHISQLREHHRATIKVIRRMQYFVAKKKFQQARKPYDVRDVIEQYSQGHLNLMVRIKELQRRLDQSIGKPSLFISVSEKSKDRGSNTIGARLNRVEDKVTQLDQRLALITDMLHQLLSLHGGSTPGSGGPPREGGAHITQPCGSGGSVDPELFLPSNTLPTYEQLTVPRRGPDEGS
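Material: CHO-K1 cells stably expressing KCNQ1. Medium: assay buffer for compound exposure, DMSO matched across wells. Reagent: K+/Tl+ depolarizing stimulus. Compound dosing: single-concentration screen. Times: 37 °C overnight plating, 90-min dark dye load, 20-min compound pretreatment. Technique: FluxOR Tl+ flux fluorescence.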
Cl transport mod = modulators of human KCC2 chloride dependent transport. Q9H2X9. KCC2 cells, thallium flux FluoZin-2 fluorescence. B-score of Tl+ flux slope (higher = more flux/activation; lower = inhibition) at 10 µM. 190,000 compounds, 2.2% hits. AID 1456;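 active = thallium flux slope and its plate-corrected score both differing from the plate sample mean at a set confidence after two filtering rounds, in either direction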;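 also: slope of fluorescence scaled to starting intensity during 10 to 20 s after thallium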
KCNQ1 inh = human KCNQ1 channel inhibition; P51787; CHO-K1 KCNQ1, FluxOR thallium flux fluorescence; stronger effect = higher value; B-score at 10 µM; 310,000 compounds, 1.3% hits;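 active = compounds whose thallium flux B-score, printed positive for inhibition, exceeds three library SD while starting fluorescence stays within three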;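 also: channel opened by potassium depolarization with thallium stimulus after 20 min compound exposure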
KCNK9 inh = human KCNK9 channel inhibition; HEK293 KCNK9, FluxOR thallium flux fluorescence; stronger effect = lower value; B-score at 10 µM; 310,000 compounds, 1.2% hits; AID 488922;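 active = ratio B-score over 3 SD below the library mean, with starting fluorescence within 5 SD of its mean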;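 also: negative B-score means less thallium flux so channel inhibition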
Each line names hits and unclear results; the compound was inactive in the other large screens.

O=C1C(Cl)=C(N2CCC(C(=O)O)CC2)C(=O)c2ccccc21	KCNQ1 inh 6
N#Cc1ccc(C2=NC(C(F)(F)F)(C(F)(F)F)c3c(n(Cc4ccco4)c(=O)[nH]c3=O)N2)cc1	KCNQ1 inh 7
CCN(CC)Cc1ccccc1CNC(=O)c1cccc(S(=O)(=O)Nc2ccc3c(c2)OCO3)c1	KCNK3 block -9.3 (no result: hERG protect, KCNQ1 pot, Cl transport mod, KCNQ1 inh, KCNK9 inh)
O=C(NC(=S)N1CCCC1)c1ccc(Cl)cc1Cl	none (no result: Cl transport mod)
Cc1nnc(SCC(=O)N2CC(=O)Nc3ccccc32)n1C	none
N#CC1=C(SCC(=O)NC23CC4CC(CC(C4)C2)C3)NC(=O)C(C#N)C12CCCCC2 (centres undefined)	KCNQ1 inh 10 (no result: Cl transport mod)
COc1cc(/C=N/NS(=O)(=O)c2ccc(C)c([N+](=O)[O-])c2)cc([N+](=O)[O-])c1O	KCNQ1 inh 6 (no result: Cl transport mod)
CC[n+]1c(/C=C/N(C)c2ccccc2)oc2ccccc21	KCNQ1 inh 8
COc1cccc(-c2nc(CS(=O)(=O)CC(=O)NCCCN3CCOCC3)c(C)o2)c1	none (no result: Cl transport mod)
Cc1cc(C(=O)N/N=C/c2ccc(OCc3ccccc3)cc2)c(C)o1	none (no result: Cl transport mod)
Cc1ccc(NC(=S)NNC(=O)c2ccccc2O)c(C)c1	KCNQ1 inh 10
COc1cccc2sc(Nc3nnc(-c4ccc(F)cc4)o3)nc12	hERG protect 46, KCNQ1 pot 94 (no result: Cl transport mod)
Cc1ccc(N(C)/N=C/c2ccc(Cl)cc2Cl)nn1	none (no result: Cl transport mod)
COC1C(CO)OC(n2c3c(Cl)cccc3c3c4c(c5c6cccc(Cl)c6[nH]c5c32)C(=O)NC4=O)C(O)C1O (centres undefined)	none (no result: hERG protect, KCNQ1 pot, Cl transport mod, KCNQ1 inh, KCNK9 inh)
COc1cccc(N2CCN(C(=O)C3CCCN(c4ncnc5c4nc4n5CCCCC4)C3)CC2)c1 (centres undefined)	none (no result: Cl transport mod)
O=C(O)/C(=C/c1ccc(Cl)c([N+](=O)[O-])c1)c1ccc(S(=O)(=O)N2CCCCC2)s1	none (no result: hERG protect, KCNQ1 pot, Cl transport mod, KCNQ1 inh, KCNK9 inh)
CCCC(=O)N1CCN(c2ccc([N+](=O)[O-])c(NC(C)c3ccccc3)c2)CC1 (centres undefined)	Cl transport mod -4.6
Cc1cc(=O)cc(C)n1-c1ccc(F)cc1F	hERG protect 6.6
Cc1cc(/C=C2/SC(=S)N(c3cccc(C(F)(F)F)c3)C2=O)c(C)n1-c1cccnc1	KCNQ1 inh 6 (no result: Cl transport mod)
CC(C)CC(=O)Nc1ccc(C(=O)NNC(=S)NC(=O)C2CCCCC2)cc1	KCNQ1 inh 7 (no result: Cl transport mod)
CCN1C(=O)[C@@H]2[C@@H](c3ccc(SC4CCCCC4)cc3)N3CCC[C@@]3(C(=O)OC)[C@@H]2C1=O	none (no result: Cl transport mod)
Cc1ccc(N(CC(=O)N2CCN(c3ccccc3F)CC2)S(=O)(=O)c2c(C)noc2C)cc1	none (no result: Cl transport mod)
N=C1/C(=C/c2cccs2)C(=O)N=C2SN=C(SCc3ccccc3)N12	Cl transport mod 32
CCCN(CCC)Cc1c(C(=O)N/N=C/C(C)=C\c2ccco2)nnn1-c1nonc1N	KCNQ1 pot 16 (no result: Cl transport mod)
C/C(=N\NC(=O)c1cc2ccccc2cc1O)c1ccccn1	KCNQ1 pot 7 (no result: Cl transport mod)
CCCCC(=Nc1ccccc1OC)C1=C(O)CC(c2ccccc2)CC1=O (centres undefined)	KCNQ1 inh 7
Cn1c(N)nc2nc[nH]c2c1=S	none (no result: hERG protect, KCNQ1 pot, Cl transport mod, KCNQ1 inh, KCNK9 inh)
C/C(=N\Oc1cccc(F)n1)c1ccc(Cl)cc1Cl	KCNQ1 inh 6
CCOC(=O)C1=C(C)N(c2ccc(C)cc2)C(=O)/C1=C\c1ccc(O)c(OC)c1	none
COc1cc2c(cc1OC)CN(C1CCC(C(C)(C)C)CC1)CC2 (centres undefined)	none (no result: hERG protect, KCNQ1 pot, Cl transport mod, KCNQ1 inh, KCNK9 inh)
CC1CCCCC1NC(=O)CN1C(=O)NC(C)(c2cc(F)ccc2F)C1=O (centres undefined)	none (no result: hERG protect, KCNQ1 pot, Cl transport mod, KCNQ1 inh, KCNK9 inh)
CCC1CCCCN1c1nc(-c2ccncc2)nc2ccccc12 (centres undefined)	KCNK9 inh -6.8
CC(C)OC(=O)/C(=C\c1ccc2c(c1)c1ccccc1n2C)NC(=O)c1ccccc1	KCNK9 inh -7.9 (no result: Cl transport mod)
COC(=O)[C@]1(C)N[C@H](CN(C)C(=O)C2CCCCC2)[C@@H]2C(=O)N(Cc3ccccc3)C(=O)[C@@H]21	none (no result: hERG protect, KCNQ1 pot, Cl transport mod, KCNQ1 inh, KCNK9 inh)
CC(C)(C)OC(=O)COc1cc(OCC(=O)OC(C)(C)C)c2c(=O)cc(-c3ccccc3)oc2c1	KCNK3 block -9.1 (no result: hERG protect, KCNQ1 pot, KCNQ1 inh, KCNK9 inh)
CCOC(=O)c1c(CNCCN(CC)CC)n(C)c2cc(Br)c(OC)cc12	Cl transport mod -3
COc1ccc(COC(=O)c2cccc(S(=O)(=O)N3CCCC3)c2)cc1F	none (no result: Cl transport mod)
CC(=O)Nc1ccc(NC(=O)CCC(=O)Oc2ccc(C)cc2)cc1	none (no result: Cl transport mod)
CCn1ncc(Cl)c1C(=O)NC(=S)Nc1ccccc1Br	hERG protect 35, KCNQ1 pot 26 (no result: Cl transport mod)
